# Measurements: ChEMBL document CHEMBL1136753, “Optimization of 2-phenylaminoimidazo[4,5-h]isoquinolin-9-ones: orally active inhibitors of lck kinase” (J Med Chem, 2003)
# How the values were obtained:
# [1] = target: Glycogen synthase kinase-3 beta (Homo sapiens, UniProt P49841); experiment: Inhibition of Glycogen synthase kinase-3 beta
# How it was run: (§1)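 Serine/threonine kinase panel run through the Dundee consortium with ATP at 100 µM. IC₅₀ values are reported.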
# [2] = target: Tyrosine-protein kinase ITK/TSK (Homo sapiens, UniProt Q08881); experiment: Inhibition of IL-2-inducible T-cell kinase (Itk kinase) was measured using DELFIA (dissociation enhanced lanthanide fluoroimmunoassay)
# How it was run: (§2)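 DELFIA tyrosine kinase assay on neutravidin-coated plates. Substrate is biotinylated poly-Glu₄-Tyr₁, with ATP at or below Km. Compounds are tested in 10-point dose response. After 45 min at room temperature, Eu-labelled anti-phosphotyrosine is added and time-resolved fluorescence is read (ex 360/em 620 nm). IC₅₀ is the mean of ≥2 determinations in duplicate.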
# Protein kinase C (PKC) = experiment: Inhibition of Protein kinase C; format: protein assay; how it was run: as §1
# [3] = target: Cyclin-dependent kinase 2 (Homo sapiens, UniProt P24941); experiment: Inhibition of Cyclin-dependent kinase 2; how it was run: as §1
# [4] = target: MAP kinase-activated protein kinase 2 (Homo sapiens, UniProt P49137); experiment: Inhibition of MAP kinase-activated protein kinase 1b/MAP kinase-activated protein kinase 2; how it was run: as §1
# [5] = target: c-Jun N-terminal kinase, JNK (Homo sapiens, UniProt P45983+P53779+P45984); experiment: Inhibition of c-Jun N-terminal kinase; format: protein assay; how it was run: as §1
# [6] = Inhibition of Insulin-like growth factor receptor
# How it was run: (§3)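 DELFIA tyrosine kinase assay: enzyme at 0.8 nM final, biotin-poly-Glu₄-Tyr₁ substrate, 1 µM final ATP. Ten-point dilutions from 1 µg/mL final, 45 min at room temperature. Phosphotyrosine read by Eu-anti-phosphotyrosine time-resolved fluorescence. IC₅₀ is the mean of two or more determinations in duplicate.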
# [7] = target: Tyrosine-protein kinase CSK (Homo sapiens) (UniProt P41240); experiment: Inhibition of Csk tyrosine kinase; details: concentration not given here; how it was run: as §3
# [8] = Inhibition of Platelet-derived growth factor receptor; how it was run: as §3
# [9] = target: Inhibitor of nuclear factor kappa-B kinase subunit beta (Homo sapiens, UniProt O14920); experiment: Inhibition of IKK beta kinase; how it was run: as §1
# [10] = Inhibition of Calcium/calmodulin-dependent protein kinase
# [11] = target: Inhibitor of nuclear factor kappa-B kinase subunit alpha (Homo sapiens, UniProt O15111); experiment: Inhibition of IKK alpha kinase; how it was run: as §1
# [12] = target: Ribosomal protein S6 kinase (P70S6K) (Homo sapiens, UniProt P23443+Q9UBS0); experiment: Inhibition of Ribosomal protein S6 kinase (P70S6K kinase); format: protein-complex assay; how it was run: as §1
# [13] = target: AMP-activated protein kinase, AMPK; experiment: Inhibition of AMP-activated Protein Kinase; format: protein-complex assay; how it was run: as §1
# [14] = target: Tyrosine-protein kinase SYK (Homo sapiens, UniProt P43405); experiment: Inhibition of Syk protein tyrosine kinase; how it was run: as §2
# [15] = Inhibition of PHK phosphorylase kinase
# [16] = target: 3-phosphoinositide-dependent protein kinase 1 (Homo sapiens, UniProt O15530); experiment: Inhibition of Phospho-inositide dependent kinase 1 (PDK1); how it was run: as §1
# Homo sapiens = organism: Homo sapiens; experiment: Inhibition of IL-2 production in human whole blood; format: functional
# [17] = target: MAP kinase-activated protein kinase 5 (Homo sapiens, UniProt Q8IW41); experiment: Inhibition of Protein kinase PRAK
# How it was run: (§4)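 Run externally by the Dundee consortium kinase panel with 100 µM ATP. IC50 values in µM.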
# [18] = target: Ribosomal protein S6 kinase alpha-5 (Homo sapiens, UniProt O75582); experiment: Inhibition of MSK-1 kinase; how it was run: as §4
# [19] = target: cAMP-dependent protein kinase (PKA) (Homo sapiens, UniProt P22694+P17612+P22612); experiment: Inhibition of Protein kinase A (PKA); format: protein assay; how it was run: as §1
# Jurkat = experiment: Inhibition of Calcium release in jurkat cells; format: functional, cell-based; details: Homo sapiens
# How it was run: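 Jurkat cells loaded with Fluo-3, washed in HBSS with 1 mM CaCl₂, 1 mM MgCl₂, 10 mM HEPES, 2 mM probenecid, 1% FBS, pH 7.4. Final 3 × 10⁵ cells/mL. Compound added for 15 min at room temperature, then anti-CD3 (clone X35, final 0.25 µg/mL). FLIPR fluorescence followed for 13 min. Peak minus baseline plotted against concentration gives EC₅₀. Mean of two or more experiments in duplicate ± SD.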
# Insulin receptor = Insulin receptor (Homo sapiens, UniProt P06213); experiment: Inhibition of Insulin receptor; how it was run: as §2
# [20] = target: Vascular endothelial growth factor receptor (Homo sapiens, UniProt P17948+P35916+P35968); experiment: Inhibition of Vascular endothelial growth factor receptor; format: protein assay; how it was run: as §2
# [21] = target: RAC-alpha serine/threonine-protein kinase (Homo sapiens, UniProt P31749); experiment: Inhibition of Protein kinase B alpha; how it was run: as §1
# [22] = target: Proto-oncogene tyrosine-protein kinase Src (Homo sapiens, UniProt P12931); experiment: Inhibition of Src protein tyrosine kinase; how it was run: as §2
# [23] = target: Rho-associated protein kinase 2 (Homo sapiens, UniProt O75116); experiment: Inhibition of Protein kinase ROCK2; how it was run: as §1
# [24] = target: Serine/threonine-protein kinase Sgk1 (Homo sapiens, UniProt O00141); experiment: Inhibition of Serum/glucocorticoid regulated kinase; how it was run: as §1
# [25] = target: Receptor tyrosine-protein kinase erbB-2 (Homo sapiens, UniProt P04626); experiment: Inhibition of Protein kinase HER-2; how it was run: as §2
# [26] = target: Tyrosine-protein kinase ZAP-70 (Homo sapiens, UniProt P43403); experiment: Inhibition of Zeta-chain (TCR) associated protein kinase 70 kDa (ZAP-70)
# How it was run: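 Kinase-panel IC50 with ATP at or below the Km of each listed kinase. Each value is the mean of two or more separate determinations, each in duplicate.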
# [27] = target: Cyclin-dependent kinase 4 (Homo sapiens, UniProt P11802); experiment: Inhibition of Cyclin-dependent kinase 4; how it was run: as §1
# [28] = target: Tyrosine-protein kinase Lyn (Homo sapiens, UniProt P07948); experiment: Inhibition of Protein tyrosine kinase Lyn; how it was run: as §2
# [29] = target: Hepatocyte growth factor receptor (Homo sapiens, UniProt P08581); experiment: Inhibition of Hepatocyte growth factor receptor; format: cell-based; how it was run: as §2
# [30] = target: Mitogen-activated protein kinase; ERK1/ERK2 (Homo sapiens, UniProt P27361+P28482); experiment: Inhibition of Mitogen-activated protein kinase; format: protein assay; how it was run: as §1
# Casein kinase II = Casein kinase II (Homo sapiens, UniProt P19784+P67870+P68400); experiment: Inhibition of Casein kinase II; format: protein-complex assay; how it was run: as §1
# tissue or blood = format: functional, tissue-based; details: Homo sapiens
# [31] = target: Serine/threonine-protein kinase Chk1 (Homo sapiens, UniProt O14757); experiment: Inhibition of Serine/threonine-protein kinase Chk1; how it was run: as §4
# [32] = target: Tyrosine-protein kinase Lck (Homo sapiens, UniProt P06239); experiment: Inhibition of p56 Lck tyrosine kinase
# Sequence of Tyrosine-protein kinase Lck (P06239 whole entry): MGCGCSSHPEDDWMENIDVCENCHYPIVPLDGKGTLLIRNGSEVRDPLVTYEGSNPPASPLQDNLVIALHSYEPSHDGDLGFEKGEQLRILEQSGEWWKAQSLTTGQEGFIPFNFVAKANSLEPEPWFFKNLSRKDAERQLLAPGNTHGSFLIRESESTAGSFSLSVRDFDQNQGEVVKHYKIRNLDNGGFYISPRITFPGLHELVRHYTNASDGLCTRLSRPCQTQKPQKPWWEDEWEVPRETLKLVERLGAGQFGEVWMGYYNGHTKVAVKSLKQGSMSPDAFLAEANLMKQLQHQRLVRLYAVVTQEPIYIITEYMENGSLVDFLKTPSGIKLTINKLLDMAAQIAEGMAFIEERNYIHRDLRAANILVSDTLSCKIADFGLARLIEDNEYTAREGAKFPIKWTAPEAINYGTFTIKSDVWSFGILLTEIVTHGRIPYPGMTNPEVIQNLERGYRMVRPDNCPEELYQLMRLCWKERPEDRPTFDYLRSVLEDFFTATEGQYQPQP
# Sequence of Tyrosine-protein kinase ITK/TSK (Q08881 whole entry): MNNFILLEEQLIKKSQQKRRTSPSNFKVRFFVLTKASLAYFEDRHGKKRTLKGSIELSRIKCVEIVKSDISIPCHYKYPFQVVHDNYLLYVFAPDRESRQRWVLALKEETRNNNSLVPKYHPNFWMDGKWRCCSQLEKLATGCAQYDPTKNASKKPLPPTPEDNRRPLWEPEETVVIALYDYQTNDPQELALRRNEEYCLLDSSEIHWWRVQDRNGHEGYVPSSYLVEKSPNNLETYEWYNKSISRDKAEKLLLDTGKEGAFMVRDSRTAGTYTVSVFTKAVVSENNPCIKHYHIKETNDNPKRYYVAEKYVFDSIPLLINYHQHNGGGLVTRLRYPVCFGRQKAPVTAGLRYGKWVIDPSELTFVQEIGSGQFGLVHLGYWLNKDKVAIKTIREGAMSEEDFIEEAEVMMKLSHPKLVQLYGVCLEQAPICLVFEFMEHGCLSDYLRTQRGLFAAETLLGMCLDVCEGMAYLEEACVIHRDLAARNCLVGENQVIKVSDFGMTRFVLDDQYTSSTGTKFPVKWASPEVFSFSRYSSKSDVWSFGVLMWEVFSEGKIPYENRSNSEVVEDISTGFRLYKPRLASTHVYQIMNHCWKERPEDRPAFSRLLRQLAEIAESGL
# Sequence of MAP kinase-activated protein kinase 2 (P49137 whole entry): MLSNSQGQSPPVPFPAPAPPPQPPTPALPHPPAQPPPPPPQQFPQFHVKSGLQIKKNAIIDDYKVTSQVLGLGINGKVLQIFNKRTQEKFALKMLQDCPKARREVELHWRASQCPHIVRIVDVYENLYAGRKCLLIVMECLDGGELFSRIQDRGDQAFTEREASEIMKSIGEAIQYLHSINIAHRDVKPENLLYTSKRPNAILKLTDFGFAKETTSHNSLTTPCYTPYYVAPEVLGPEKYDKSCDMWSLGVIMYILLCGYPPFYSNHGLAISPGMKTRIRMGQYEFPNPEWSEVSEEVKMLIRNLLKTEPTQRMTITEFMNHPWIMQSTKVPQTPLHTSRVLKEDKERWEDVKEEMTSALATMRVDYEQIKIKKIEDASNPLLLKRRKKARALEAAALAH
# Sequence of Glycogen synthase kinase-3 beta (P49841 whole entry): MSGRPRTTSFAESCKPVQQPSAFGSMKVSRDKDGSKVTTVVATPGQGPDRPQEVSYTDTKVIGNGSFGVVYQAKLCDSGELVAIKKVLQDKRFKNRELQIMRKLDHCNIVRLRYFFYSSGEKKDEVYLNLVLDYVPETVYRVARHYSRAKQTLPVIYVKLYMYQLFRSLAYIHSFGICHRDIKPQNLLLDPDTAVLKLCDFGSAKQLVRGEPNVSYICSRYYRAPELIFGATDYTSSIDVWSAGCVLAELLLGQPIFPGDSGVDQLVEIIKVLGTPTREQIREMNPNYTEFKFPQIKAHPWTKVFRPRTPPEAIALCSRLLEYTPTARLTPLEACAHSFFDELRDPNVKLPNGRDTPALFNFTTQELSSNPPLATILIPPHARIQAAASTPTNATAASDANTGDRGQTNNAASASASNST
# Sequence of Tyrosine-protein kinase CSK (Homo sapiens) (P41240 2-450 limits assumed): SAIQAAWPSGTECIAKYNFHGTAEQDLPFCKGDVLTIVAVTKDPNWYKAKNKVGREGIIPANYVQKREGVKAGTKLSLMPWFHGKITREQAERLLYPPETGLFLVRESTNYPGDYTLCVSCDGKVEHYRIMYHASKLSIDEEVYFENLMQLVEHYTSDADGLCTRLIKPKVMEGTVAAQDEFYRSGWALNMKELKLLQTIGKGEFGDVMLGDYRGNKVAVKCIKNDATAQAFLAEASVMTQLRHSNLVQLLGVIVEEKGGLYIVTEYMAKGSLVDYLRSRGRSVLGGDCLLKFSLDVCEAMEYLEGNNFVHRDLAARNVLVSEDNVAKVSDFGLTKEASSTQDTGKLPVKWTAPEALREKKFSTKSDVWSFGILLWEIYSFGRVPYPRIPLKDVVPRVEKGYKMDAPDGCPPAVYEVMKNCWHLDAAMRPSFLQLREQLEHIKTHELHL
# Sequence of Ribosomal protein S6 kinase alpha-5 (O75582 whole entry): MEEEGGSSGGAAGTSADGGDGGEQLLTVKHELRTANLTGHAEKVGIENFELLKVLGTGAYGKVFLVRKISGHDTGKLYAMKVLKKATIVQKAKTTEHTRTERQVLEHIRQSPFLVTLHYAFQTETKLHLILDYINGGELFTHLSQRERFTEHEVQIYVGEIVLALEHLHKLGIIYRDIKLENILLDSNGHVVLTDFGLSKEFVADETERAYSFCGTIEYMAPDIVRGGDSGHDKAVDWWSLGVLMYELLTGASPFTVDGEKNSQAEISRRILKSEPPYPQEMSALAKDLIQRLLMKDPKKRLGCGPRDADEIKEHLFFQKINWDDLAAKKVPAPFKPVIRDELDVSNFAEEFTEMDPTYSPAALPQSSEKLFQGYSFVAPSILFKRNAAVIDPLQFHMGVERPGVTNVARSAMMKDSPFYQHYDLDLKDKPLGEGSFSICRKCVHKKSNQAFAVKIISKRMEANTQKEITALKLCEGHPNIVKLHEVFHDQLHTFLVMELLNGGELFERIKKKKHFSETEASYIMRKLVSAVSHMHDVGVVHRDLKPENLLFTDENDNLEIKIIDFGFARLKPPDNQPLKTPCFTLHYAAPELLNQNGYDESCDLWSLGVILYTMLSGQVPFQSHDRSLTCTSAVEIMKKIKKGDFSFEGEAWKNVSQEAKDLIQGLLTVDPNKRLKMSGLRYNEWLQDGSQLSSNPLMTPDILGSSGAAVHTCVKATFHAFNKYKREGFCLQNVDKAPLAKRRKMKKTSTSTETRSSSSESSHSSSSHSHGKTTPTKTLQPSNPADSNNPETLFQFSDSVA
# Sequence of Serine/threonine-protein kinase Sgk1 (O00141 whole entry): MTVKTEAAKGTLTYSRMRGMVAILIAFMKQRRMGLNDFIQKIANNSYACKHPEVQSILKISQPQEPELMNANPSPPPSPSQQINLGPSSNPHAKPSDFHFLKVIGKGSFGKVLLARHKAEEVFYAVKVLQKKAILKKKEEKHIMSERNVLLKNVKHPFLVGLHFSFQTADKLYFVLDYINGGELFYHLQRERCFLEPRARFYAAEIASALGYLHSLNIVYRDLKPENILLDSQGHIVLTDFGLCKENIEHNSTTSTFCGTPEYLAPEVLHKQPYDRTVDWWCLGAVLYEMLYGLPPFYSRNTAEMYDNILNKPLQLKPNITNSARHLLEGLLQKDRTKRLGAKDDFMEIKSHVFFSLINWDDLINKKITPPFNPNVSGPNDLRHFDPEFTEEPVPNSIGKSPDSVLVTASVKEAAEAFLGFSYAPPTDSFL
# Sequence of Hepatocyte growth factor receptor (P08581 whole entry): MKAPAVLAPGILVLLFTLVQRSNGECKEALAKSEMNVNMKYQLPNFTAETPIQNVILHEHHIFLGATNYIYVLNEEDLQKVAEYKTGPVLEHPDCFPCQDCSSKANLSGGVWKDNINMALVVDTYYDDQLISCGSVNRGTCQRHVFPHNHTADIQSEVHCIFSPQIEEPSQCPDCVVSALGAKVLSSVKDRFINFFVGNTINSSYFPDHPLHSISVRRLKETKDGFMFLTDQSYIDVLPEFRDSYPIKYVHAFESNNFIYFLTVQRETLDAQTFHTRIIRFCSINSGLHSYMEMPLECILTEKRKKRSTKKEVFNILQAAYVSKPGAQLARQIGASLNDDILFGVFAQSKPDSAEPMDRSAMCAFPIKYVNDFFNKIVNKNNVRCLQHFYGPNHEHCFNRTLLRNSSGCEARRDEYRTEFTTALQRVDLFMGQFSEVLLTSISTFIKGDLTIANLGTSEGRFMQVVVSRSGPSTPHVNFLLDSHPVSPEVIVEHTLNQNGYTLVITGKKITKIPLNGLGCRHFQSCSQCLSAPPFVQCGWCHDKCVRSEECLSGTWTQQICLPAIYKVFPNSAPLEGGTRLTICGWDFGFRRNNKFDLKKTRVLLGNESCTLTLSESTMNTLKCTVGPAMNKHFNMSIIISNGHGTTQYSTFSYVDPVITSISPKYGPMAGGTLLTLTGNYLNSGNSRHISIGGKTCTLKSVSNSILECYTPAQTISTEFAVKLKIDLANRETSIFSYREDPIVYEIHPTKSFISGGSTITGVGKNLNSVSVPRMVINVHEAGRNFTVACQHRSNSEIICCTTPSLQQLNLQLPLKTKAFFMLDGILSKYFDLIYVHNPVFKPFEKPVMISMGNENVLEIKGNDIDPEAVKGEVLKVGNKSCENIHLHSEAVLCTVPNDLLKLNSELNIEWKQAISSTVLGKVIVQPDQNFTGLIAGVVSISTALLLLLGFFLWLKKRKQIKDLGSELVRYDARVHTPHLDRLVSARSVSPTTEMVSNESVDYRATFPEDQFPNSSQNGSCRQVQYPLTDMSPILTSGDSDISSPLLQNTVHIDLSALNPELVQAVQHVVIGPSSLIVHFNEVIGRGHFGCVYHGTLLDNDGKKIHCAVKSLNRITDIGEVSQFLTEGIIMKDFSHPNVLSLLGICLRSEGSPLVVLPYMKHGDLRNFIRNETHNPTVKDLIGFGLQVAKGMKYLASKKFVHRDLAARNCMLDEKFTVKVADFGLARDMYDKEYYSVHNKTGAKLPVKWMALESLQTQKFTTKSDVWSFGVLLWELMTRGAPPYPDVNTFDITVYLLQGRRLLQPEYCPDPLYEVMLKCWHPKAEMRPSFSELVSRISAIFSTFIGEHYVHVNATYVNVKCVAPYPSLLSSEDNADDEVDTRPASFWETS
compound,measurement,setting,value
CCN(CC)C/C=C/c1nc(O)c2c(ccc3nc(Nc4c(Cl)cccc4Cl)n(C)c32)c1C,IC50,[1],> 1000 nM
same,IC50,[2],> 10000 nM
same,IC50,Protein kinase C (PKC),> 300000 nM
same,IC50,[3],> 1000 nM
same,IC50,[4],> 1000 nM
same,IC50,[5],> 1000 nM
same,IC50,[6],> 100000 nM
same,inhibition,[7],87%
same,IC50,[8],8 nM
same,IC50,[9],50000 nM
same,IC50,[10],> 100000 nM
same,IC50,[11],50000 nM
same,IC50,[12],> 1000 nM
same,IC50,[13],> 1000 nM
same,IC50,[14],> 40000 nM
same,IC50,[15],> 1000 nM
same,IC50,[16],> 1000 nM
same,EC50,Homo sapiens,1800 nM
same,IC50,[17],> 1000 nM
same,IC50,[18],> 1000 nM
same,IC50,[19],> 100000 nM
same,EC50,Jurkat,7 nM
same,IC50,Insulin receptor,> 100000 nM
same,IC50,[20],> 100000 nM
same,IC50,[21],> 1000 nM
same,IC50,[22],0.2 nM
same,IC50,[23],> 1000 nM
same,IC50,[24],> 1000 nM
same,IC50,[25],> 10000 nM
same,IC50,[26],400 nM
same,IC50,[27],> 100000 nM
same,IC50,[28],2 nM
same,IC50,[29],> 100000 nM
same,IC50,[30],> 30000 nM
same,IC50,Casein kinase II,> 1000 nM
same,EC50,tissue or blood,130 nM
same,IC50,[31],> 1000 nM
Cc1c(/C=C/CO)nc(O)c2c1ccc1nc(Nc3c(Cl)cccc3Cl)n(C)c12,EC50,Homo sapiens,3000 nM
same,EC50,Jurkat,8 nM
Cc1c(/C=C/CN(C)C)nc(O)c2c1ccc1nc(Nc3c(Cl)cccc3Cl)n(C)c12,IC50,[32],3 nM
same,EC50,Homo sapiens,680 nM
same,EC50,Jurkat,10 nM
same,EC50,tissue or blood,560 nM
Cc1c(CNCc2ccccc2)nc(O)c2c1ccc1nc(Nc3c(Cl)cccc3Cl)n(C)c12,IC50,[32],2000 nM
same,EC50,Jurkat,4200 nM
Cc1nc(O)c2c(ccc3nc(Nc4c(Cl)cccc4Cl)n(C)c32)c1CC(=O)N1CCOCC1,IC50,[32],120 nM
same,EC50,Jurkat,660 nM
Cc1c(/C=C/CN2CCOCC2)nc(O)c2c1ccc1nc(Nc3c(Cl)cccc3Cl)n(C)c12,IC50,[32],4 nM
same,EC50,Jurkat,30 nM
same,EC50,tissue or blood,170 nM
Cc1nc(O)c2c(ccc3nc(Nc4c(Cl)cccc4Cl)n(C)c32)c1CCN1CCOCC1,IC50,[32],30 nM
same,EC50,Jurkat,270 nM
Cc1nc(O)c2c(ccc3nc(Nc4c(Cl)cccc4Cl)n(C)c32)c1CCCN1CCOCC1,IC50,[32],110 nM
same,EC50,Jurkat,300 nM
COC(=O)CCc1nc(O)c2c(ccc3nc(Nc4c(Cl)cccc4Cl)n(C)c32)c1C,IC50,[32],360 nM
same,EC50,Jurkat,230 nM
Cc1nc(O)c2c(cc(-c3ccc(F)nc3F)c3nc(Nc4c(Cl)cccc4Cl)n(C)c32)c1C,IC50,[32],50 nM
same,EC50,Jurkat,370 nM
Cc1nc(O)c2c(ccc3nc(Nc4c(Cl)cccc4Cl)n(C)c32)c1CC(=O)N1CCN(C)CC1,IC50,[32],440 nM
same,EC50,Jurkat,1200 nM
Cc1c(/C=C/CN2CCCC2)nc(O)c2c1ccc1nc(Nc3c(Cl)cccc3Cl)n(C)c12,EC50,Homo sapiens,300 nM
same,EC50,Jurkat,5 nM
same,EC50,tissue or blood,150 nM
CCOC(=O)Cc1c(C)nc(O)c2c1ccc1nc(Nc3c(Cl)cccc3Cl)n(C)c12,IC50,[32],700 nM
same,EC50,Jurkat,140 nM
Cc1c(C=O)nc(O)c2c1ccc1nc(Nc3c(Cl)cccc3Cl)n(C)c12,IC50,[32],170 nM
same,EC50,Jurkat,450 nM
Cc1c(/C=C/CN)nc(O)c2c1ccc1nc(Nc3c(Cl)cccc3Cl)n(C)c12,IC50,[32],2 nM
same,EC50,Homo sapiens,3300 nM
same,EC50,Jurkat,21 nM
same,EC50,tissue or blood,920 nM
CCc1nc(O)c2c(ccc3nc(Nc4c(Cl)cccc4Cl)n(C)c32)c1C,IC50,[32],780 nM
same,EC50,Jurkat,80 nM
